# RAM network inh: inhibitors of the yeast RAM network; actives 1.8% (n = 190,000); S. cerevisiae dse1pr::URA3 reporter, 5-FOA growth OD615, 2 d; analog-sensitive cbk1-as2 kinase mutant strain; inhibition, % at 50 µM;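 active means inhibition above a set limit, 3 SD over mean compound inhibition, cut at about 8.4% in these data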;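 further: 0% = DMSO-only wells with no growth and 100% = 10 µM 1-NA-PP1 full growth; inhibition rescues growth on 5-FOA so higher OD means more RAM inhibition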
# SDO1 yeast rescue: restores growth of sdo1-depleted yeast | S. cerevisiae sdo1-depleted JHY4D growth rescue, OD600 30 h; hits give high values; pdr5 snq2 efflux-pump mutant strain | AID 817 | z-score at 10 µM | actives 0.21% (n = 140,000);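 active means z-score above 3 at both the 24 hr and the 30 hr optical density reads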;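 further: z-score against mean and SD of all compound wells on the same plate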
# Yeast lifespan up: yeast lifespan extension. AID 775. S. cerevisiae growth with nicotinamide, OD615; deaD strain in restrictive glucose medium. inhibition of the nicotinamide effect, % at 10 µM. actives 0.68% (n = 130,000);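 active means inhibition above a set limit, placed 3 SD over the median of all compounds, cut at about 26% in these data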;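 further: 0% = nicotinamide-treated wells and 100% = cells grown without nicotinamide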
#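 assay system = DeaD-strain S. cerevisiae | measured by = absorbance at 615 nm | probe or stimulus = nicotinamide 1.5 mM | buffer or medium = CSMM-D glucose medium, restrictive | times = 48 h at 30 °C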
# Yeast growth inh: chemicals that inhibit yeast BB579 growth in restrictive medium (lifespan-shortening candidates). S. cerevisiae BB579 growth, OD615, 48 h. inhibition, % at 10 µM. actives 0.51% (n = 140,000);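 active means inhibition above a set limit, 3 SD over the mean compound inhibition, cut at about 44% in these data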
#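 Material: Saccharomyces cerevisiae DeaD strain BB579, replicative lifespan model yeast; buffer or medium: CSMM-D restrictive synthetic medium containing dextrose (glucose); compound: 10 µM single dose, DMSO 0.25%; timing: 48 h compound exposure at 30 °C after 4 h preincubation; signal: turbidity as optical density at 615 nm; benchmarks: positive control amphotericin B 10 µg/mL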
# sdo1 rescue conf: confirmation of growth rescue in SDO1-depleted yeast, bone marrow failure. OD recovery (no concentration beside the values). S. cerevisiae JHY4D (SDO1-depleted) growth rescue, OD600, 30 h; hits give high values; efflux-deficient strain, SNQ2 and PDR5 mutated. shares compounds with SDO1 yeast rescue. AID 949. actives 44% (n = 440);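 active means yeast growth recovered at 30 hours, either rising with dose fitted slope above 0.001 or with average optical density gain above 0.07, some results past the limit were not filed as active; inactive means growth falling with dose or no effect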;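 further: gain in OD600 from 0 h to 30 h averaged across all seven doses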
# * marks the source's active call; other numbers are inactive results; · = no result shown. Shown are actives, neighbours in structure and some others; about 2.7% of the full set was active somewhere.
SMILES,RAM network inh,SDO1 yeast rescue,Yeast lifespan up,Yeast growth inh,sdo1 rescue conf
COc1ccc(CCN2C(=O)c3cccc4c(C(=O)N5CCCCC5)ccc(c34)C2=O)cc1OC,3.1,0.3,-4.8,-10.2,0.0506
CCOc1ncccc1C(=O)OCC(=O)Nc1ccc(-c2nc3ccc(C)cc3s2)cc1,2.1,0.5,-1.1,-42.5,0.035
Cc1cc(C)nc(N(C#N)S(=O)(=O)c2ccc(Br)cc2)n1,1.1,12*,3.7,-21.5,0.0373
COc1cc(/C=N/NC(=O)CCC(=O)NCc2ccccc2)cc(OC)c1OC,0.9,4.48*,4.2,-31.1,0.0945*
CC(C)CC(COCc1cccc(Cl)c1)N1CCN(C(=O)c2cccc(C(F)(F)F)c2)CCC1=O (stereo not drawn),3.7,0.02,1.3,-12.3,·
NS(=O)(=O)c1ccc(N/N=C/c2ccccc2C(=O)O)c([N+](=O)[O-])c1,3.4,·,·,·,·
Cc1nc2ncnn2c(C)c1CCC(=O)O,-0.3,3.87*,-1.4,-17.4,0.0989*
COc1cc(OC)cc(-c2nnc(SCC(=O)N3CCOCC3)o2)c1,1.0,3.66*,-11.6,-55.5,0.0719*
COC(=O)c1ccc2c(c1)C(=O)/C(=C/c1ccc(O)cc1)O2,1.2,3.49*,-6.5,-8.6,0.0604
Cc1ccccc1C(=O)Nc1ccc(-c2nc3ccc(C(=O)c4ccccc4)cc3[nH]2)cc1,5.0,-1.67,-10.8,-31.5,·
CSc1nc(N)nc(SCC(=O)c2ccc(C)cc2)c1C#N,5.6,1.33,-4.8,-23.6,0.0762*
N#Cc1cc2c(nc1SCC(=O)Nc1sc3c(c1C#N)CCC3)CCC2,3.6,1.12,-7.0,-30.2,0.0241
CC(C)(C)NC(=O)NC(=O)COc1ccccn1,1.1,3.23*,-1.6,-23.6,0.0556
Cc1cc(S(=O)(=O)NCC(C)C)ccc1OCC(=O)NCC1CCCO1 (stereo not drawn),0.9,7.79*,4.0,-19.8,0.0689
CCOC(=O)NC1(Nc2ccc(Cl)cn2)Oc2ccccc2O1,1.6,0.52,-25.3,5.2,·
O=C(C[n+]1ccc(C(=O)NCc2ccccc2)cc1)c1ccc(OC(F)F)cc1,0.4,·,·,·,·
COCCn1c(C)cc(C(=O)COC(=O)c2ccccc2Br)c1C,3.8,·,·,·,·
CC(=O)NCCn1c(SCc2ccccc2F)nc2ccccc2c1=O,-1.1,-1.73,-11.3,9.3,·
COc1ccc2c(c1)sc(N)[n+]2Cc1cc(C)cc2cccnc12,1.0,9.73*,6.0,-10.9,0.0648
COc1ccc2c(c1)[nH]c1c(=O)n(N)cnc12,2.6,0.73,-2.8,4.9,·
O=C(Nc1ccccc1Cl)c1ccccc1Cl,0.5,-0.2,-16.2,2.9,·
Cc1ccc(S(=O)(=O)Oc2ccc3c(c2)O/C(=C\c2cccnc2)C3=O)cc1,4.6,-2.47,7.0,-62.0,·
COc1cc(C(=O)OCC(=O)c2cc(C)n(C)c2C)cc(OC)c1OC,-0.1,-0.64,2.6,-42.7,·
COc1ccc(CC(=O)Nc2nc(C)cs2)cc1OC,0.4,2.41,-6.4,8.7,·
CC(C)OC(=O)CSc1nnc(-c2cccnc2)n1N,0.3,0.58,-9.2,-25.1,·
SMILES,RAM network inh,SDO1 yeast rescue,Yeast lifespan up,Yeast growth inh,sdo1 rescue conf
CCc1ccc(S(=O)(=O)NCc2csc(-c3ccccc3)n2)s1,6.5,-0.77,44.4,-71.5,·
COc1ccc(/C=N/NC(=O)CNS(=O)(=O)c2ccc(C)cc2)cc1,0.1,·,·,·,·
Cc1c(C(=O)N2CCOCC2)[nH]c2c1C(=O)CC(c1ccc(Cl)cc1)C2 (stereo not drawn),-0.4,-0.31,-14.5,-27.3,·
C=CCN=C(C)C1=C(O)C(C)OC1=O (stereo not drawn),0.0,14.2*,-1.7,-9.2,0.0967*
COC(C(=O)Nc1ccc(S(=O)(=O)Nc2cccc3ccccc23)cc1)c1ccccc1 (stereo not drawn),5.3,8.78*,2.9,-26.2,0.0648
Cc1ccc(-c2cc3nc(C)cc(C)n3n2)cc1,0.6,·,·,·,·
CC(C)OCCCNC(=O)NC12CC3CC(CC(C3)C1)C2,-0.4,9.37*,-9.6,-29.1,0.0786*
O=C(COc1ccccc1C(=O)N/N=C\c1ccc(O)c(O)c1)N/N=C/c1ccc(O)c(O)c1,0.7,2.28,-23.4,-2.4,0.0464
O=C(NCc1ccccc1)c1cccc(Br)n1,-0.7,14.7*,-6.4,-22.6,0.0634
Cc1ccc2nc(Cl)c(/C=N/NC(=O)c3ccccc3O)cc2c1,3.5,-0.63,1.1,-6.9,·
Cc1ccc(NC(=O)c2ccc(Nc3c([N+](=O)[O-])cc([N+](=O)[O-])cc3[N+](=O)[O-])cc2)cc1,6.0,-1.01,-1.5,-30.8,·
COc1ccc(N(C)S(=O)(=O)c2cccc(C(=O)NC3CCCC3)c2)cc1,-0.4,·,·,·,·
CC(C)OC(=O)CSc1nnc(-c2ccccc2)n1N,0.6,6.7*,-2.9,-3.4,0.0443
COc1ccc(CC(=O)Nc2nc(-c3cc(OC)ccc3OC)cs2)cc1,6.7,·,·,·,·
CCN1C(=O)C(O)(CC(=O)c2ccc(-n3cccc3)cc2)c2ccccc21 (stereo not drawn),1.0,3.03*,1.2,-37.8,0.101*
CCOC(=O)c1c(NC(=O)CSc2nncs2)sc(C)c1C,5.2,0.62,3.3,-29.8,0.0831
Cc1cccc(NC(=O)C2(c3ccc([N+](=O)[O-])cc3)CCCC2)c1,5.2,6.45*,-2.9,-18.0,0.0509
O=C(NCCn1cccn1)c1ccc(OC2CCN(CCc3ccccc3)CC2)cc1,-0.8,·,·,·,·
CCOc1ncccc1C(=O)N1CCCSC1=Nc1ccccc1OC,2.0,·,·,·,·
COc1ccc(CC2(CO)CCN(Cc3ccc4nsnc4c3)CC2)cc1,-0.7,·,·,·,·
COc1ccc(/C=N/OCC(=O)NC(c2ccccc2)c2ccccc2)cc1OC,2.6,-0.4,3.0,-19.0,·
COc1ccc(S(=O)(=O)N2CCCC(C(=O)Nc3cccc(C(C)=O)c3)C2)cc1 (stereo not drawn),2.5,1.77,-2.0,-34.2,0.0502
CCCCn1c(C)nc2c(=O)n(C)c(=O)[nH]c21,-0.4,2.37,-12.7,-1.0,0.0739*
O=C(c1ccccc1)c1c[nH]c(C(=O)C(Cl)(Cl)Cl)c1,0.6,·,·,·,·
COc1ccc(CCNC(=O)c2nc(-c3cccs3)no2)cc1OC,0.2,·,·,·,·
CCOc1cc(C(=O)N2CCCC2)cc(OCC)c1OCC,-0.3,1.79,-4.0,2.2,0.0418
CCCCNC(=S)NNC(=O)c1csc2ccccc12,1.2,0.48,-12.1,-7.5,·
CCOc1ccc(NC(=O)N2CCC(C(N)=O)(N3CCCCC3)CC2)cc1,3.0,13.1*,-2.4,-52.0,0.0655

# Compound activity: PubChem BioAssay, several laboratories
